{"source": "paper PMC10610910", "about": "(Science Advances, 2023)", "molecules": {"B1": {"name": "HSF2BP H80A-R84A (natural protein, human, UniProt O75031 1-334, looked up)", "chain": "MGEAGAAEEACRHMGTKEEFVKVRKKDLERLTTEVMQIRDFLPRILNGEVLESFQKLKIVEKNLERKEQELEQLKMDCEAFKAALETVQADNIREKKEKLALRQQLNEAKQQLLQQAEYCTEMGAAACTLLWGVSSSEEVVKAILGGDKALKFFSITGQTMESFVKSLDGDVQELDSDESQFVFALAGIVTNVAAIACGREFLVNSSRVLLDTILQLLGDLKPGQCTKLKVLMLMSLYNVSINLKGLKYISESPGFIPLLWWLLSDPDAEVCLHVLRLVQSVVLEPEVFSKSASEFRSSLPLQRILAMSKSRNPRLQTAAQELLEDLRTLEHNV"}}, "key": {"SEC-MALS": {"target": "the molecule itself", "test": "SEC-MALS"}, "HeLa cells": {"system": "HeLa cells", "assay_type": "cell-based, human", "details": "HeLa stably producing the protein; MMC, cisplatin, talazoparib", "how_it_was_run": "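HeLa cells in DMEM with 10% fetal calf serum were stably co-transfected (PiggyBac) with GFP-HSF2BP and/or Flag-BRME1 variants, then selected with puromycin (1.5 μg/ml) and G418 (800 μg/ml) for 8 days; mixed populations were used. Seeded 100–1000 cells/well in technical duplicates, drugs added next day: MMC 2 h, cisplatin or talazoparib overnight. Coomassie-stained colonies counted on day 10.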"}}}
{"molecule": "B1", "values": [{"measurement": "stoichiometry N", "setting": "SEC-MALS", "value": 8}, {"measurement": "effect on cell resistance to DNA damage, in words", "setting": "HeLa cells", "value": "compromised cell survival as HSF2BP wild type"}]}
